In publication PMC9320808 (Chemmedchem, 2022):
Read-outs that look alike come from different tables or passages of the source.

Tests used:
PD−L1 = conditions: cited from earlier work
PD‐1/PD−L1 = PD‐1/PD−L1 (Homo sapiens, UniProt Q9NZQ7); test: Homogenous time-resolved fluorescence; type: binding; conditions: read-out: Measured IC50; HTRF PD-1/PD-L1 assay; mean±SD, n=2–3 in triplicate
Outline: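 Competitive TR-FRET (HTRF) kit assay: PD-L1-6His-tag and PD-1-Ig, detected by anti-human IgG-Eu³⁺ cryptate and anti-6HIS-XL665 antibody. Test compounds plated per the kit instructions. Signal read on a multimode plate reader, and IC50 derived from the inhibition of PD-1/PD-L1 binding.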

PD‐1/PD−L1, sequence (Q9NZQ7 19-238 limits assumed): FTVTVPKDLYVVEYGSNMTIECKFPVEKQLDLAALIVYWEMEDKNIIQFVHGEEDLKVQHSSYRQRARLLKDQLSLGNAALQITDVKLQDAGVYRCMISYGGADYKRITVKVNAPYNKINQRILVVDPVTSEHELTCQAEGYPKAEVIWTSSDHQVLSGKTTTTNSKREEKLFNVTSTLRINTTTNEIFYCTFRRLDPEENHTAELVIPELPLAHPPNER

IC50 (PD‐1/PD−L1)	Substance	IC50 (PD−L1; read-out: Reported IC50, literature value)	IC50 (PD−L1; read-out: reported IC50, reported value for BMS71)
2.25 ± 0.36 nM	Atezolizumab: therapeutic antibody targeting PD−L1	3.83 nM	–
–	Cyclo(AcPhe−^mPhe−^mNle−^mGly−Asp−Val−^mPhe−Tyr−^mGly−Trp−Tyr−Leu−Cys)‐Gly−NH2 [BMS71]	–	7 nM
